Assay results as given in ChEMBL document CHEMBL1156894, “Potent oxadiazole CGRP receptor antagonists for the potential treatment of migraine” (Bioorg Med Chem Lett, 2010).
≈ marks a conversion by molar mass, not a printed value.

Experiments:
[1] = molecular target: T1, Calcitonin gene-related peptide type 1 receptor (Homo sapiens, UniProt O60894+Q16602); assay: Antagonist activity at human recombinant CGRP receptor expressed in HEK293 cells assessed as inhibition of CGRP-stimulated increase of intracellular cAMP level in absence of human serum albumin; type: functional, cell-based
Method in brief: (§1)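 HEK 293 cells expressing human recombinant CGRP receptor; antagonism of CGRP-stimulated rise in intracellular cAMP measured, run with or without HSA; functional pKi (fpKi) derived. Values are means of two experiments unless otherwise footnoted.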

[2] = Permeability across artificial membrane; type: ADME; conditions: PAMPA; read-out: permeability
Method in brief: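 In vitro artificial membrane permeability assay (PAMPA).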

[3] = Blood clearance in rat; type: ADME, organism-based
[4] = Aqueous solubility in fasted-state simulated intestinal fluid after 1 hr; type: physicochemical
Method in brief: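 Compound amount dissolved in fasted-state simulated intestinal fluid, read at the 1 h time point.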

[5] = molecular target: T1, Calcitonin gene-related peptide type 1 receptor; assay: Antagonist activity at human recombinant CGRP receptor expressed in HEK293 cells assessed as inhibition of CGRP-stimulated increase of intracellular cAMP level in presence of human serum albumin; type: functional, cell-based; method in brief: as §1
[6] = Half life in rat at 1 mg/kg, iv; type: ADME, organism-based; set-up: dose 1 mg/kg, route intravenous; conditions: in vivo
Method in brief: (§2)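 Intravenous dose of 1 mg/kg in rat; clearance and half-life derived from the blood profile.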

Rattus norvegicus [7] = assay: Dose normalized AUC in rat at 10 mg/kg, po in 5% N-Methyl-2-pyrrolidone, 80% Poly(ethylene glycol400 diluted to volume with 20% vitamin E TPGS in water; type: ADME, organism-based; set-up: dose 10 mg/kg, route oral; conditions: in vivo
Method in brief: (§3)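 Rats given 10 mg/kg orally, formulated at 2 mg/mL in 5% NMP, 80% PEG400 made up to volume with 20% Vitamin E TPGS in water. Blood concentration-time profile followed over about 5 h per rat, giving Cmax, Tmax and dose-normalised AUC.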

[8] = Clearance in rat at 1 mg/kg, iv; type: ADME, organism-based; set-up: dose 1 mg/kg, route intravenous; conditions: in vivo; method in brief: as §2
[9] = Cmax in rat at 10 mg/kg, po in 5% N-Methyl-2-pyrrolidone, 80% Poly(ethylene glycol400 diluted to volume with 20% vitamin E TPGS in water; type: ADME, organism-based; set-up: dose 10 mg/kg, route oral; conditions: in vivo; method in brief: as §3
Rattus norvegicus [10] = assay: Liver blood flow in rat at 1 mg/kg, iv; type: ADME, organism-based; set-up: dose 1 mg/kg, route intravenous; conditions: in vivo
[11] = Bioavailability in rat at 10 mg/kg, po in 5% N-Methyl-2-pyrrolidone, 80% Poly(ethylene glycol400 diluted to volume with 20% vitamin E TPGS in water; type: ADME, organism-based; conditions: in vivo
[12] = Tmax in rat at 10 mg/kg, po in 5% N-Methyl-2-pyrrolidone, 80% Poly(ethylene glycol400 diluted to volume with 20% vitamin E TPGS in water; type: ADME, organism-based; set-up: dose 10 mg/kg, route oral; conditions: in vivo; method in brief: as §3
Rattus norvegicus [13] = assay: Dose normalized in rat at 10 mg/kg, po in 1% methylcellulose; type: ADME, organism-based; set-up: dose 10 mg/kg, route oral; conditions: in vivo
Method in brief: (§4)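 Oral dosing to rats at 10 mg/kg as a 2 mg/mL suspension in 1% (w/v) aqueous methylcellulose. Blood concentrations followed over about 6 h, giving Cmax, Tmax and dose-normalised AUC.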

[14] = Bioavailability in rat at 10 mg/kg, po in 1% methylcellulose; type: ADME, organism-based; conditions: in vivo
[15] = Cmax in rat at 10 mg/kg, po in 1% methylcellulose; type: ADME, organism-based; set-up: dose 10 mg/kg, route oral; conditions: in vivo; method in brief: as §4
[16] = Tmax in rat at 10 mg/kg, po in 1% methylcellulose; type: ADME, organism-based; set-up: dose 10 mg/kg, route oral; conditions: in vivo; method in brief: as §4

T1 sequence (Q16602 whole entry, one chain of several): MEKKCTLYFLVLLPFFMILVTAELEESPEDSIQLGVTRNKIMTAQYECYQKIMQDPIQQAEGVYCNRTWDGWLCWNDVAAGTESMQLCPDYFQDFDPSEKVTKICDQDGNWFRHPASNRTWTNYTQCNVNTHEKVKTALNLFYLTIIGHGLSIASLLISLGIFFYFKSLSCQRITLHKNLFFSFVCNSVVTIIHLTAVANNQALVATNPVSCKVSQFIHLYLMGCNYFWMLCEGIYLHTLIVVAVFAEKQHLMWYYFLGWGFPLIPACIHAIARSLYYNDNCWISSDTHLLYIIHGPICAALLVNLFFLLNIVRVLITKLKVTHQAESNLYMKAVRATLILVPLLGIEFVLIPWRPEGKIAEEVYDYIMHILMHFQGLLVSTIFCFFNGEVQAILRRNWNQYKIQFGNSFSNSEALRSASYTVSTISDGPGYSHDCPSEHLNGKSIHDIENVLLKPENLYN

Row | SMILES | Ki [1] | Papp [2] | solubility at 1 h [4] | Ki [5] | other results
1 | O=C(Cc1nnc(-c2cc(-c3ccccc3)cc(N3CCOCC3)c2)o1)N1CCC(n2c(=O)[nH]c3ncccc32)CC1 | 200 nM | – | – | – | –
2 | O=C(Cc1nnc(-c2cc(Cl)cc(C3CCN(CC(F)F)CC3)c2)o1)N1CCC(n2c(=O)[nH]c3ncccc32)CC1 | 3.98 nM | 20 ×10⁻⁶ cm/s | 10 µg/mL (≈ 17.1 µM) | 79.4 nM | clearance [3]: 67 mL/min/kg
3 | O=C(Cc1nnc(-c2cc(Cl)ccc2Cl)o1)N1CCC(n2c(=O)[nH]c3ncccc32)CC1 | 126 nM | – | – | – | –
4 | O=C(Cc1nnc(-c2c(Cl)cccc2Cl)o1)N1CCC(n2c(=O)[nH]c3ncccc32)CC1 | 794 nM | – | – | – | –
5 | O=C(Cc1nnc(-c2cccc(Cl)c2)o1)N1CCC(n2c(=O)[nH]c3ncccc32)CC1 | 316 nM | – | – | – | –
6 | O=C(Cc1nnc(-c2cc(Cl)cc(C(F)(F)F)c2)o1)N1CCC(n2c(=O)[nH]c3ncccc32)CC1 | 3.98 nM | – | – | – | half-life [6]: 0.5 h; AUC (Rattus norvegicus [7]): 6.3 kg·min/L; clearance [8]: 33 mL/min/kg; Cmax [9]: 700 nM; LBF (Rattus norvegicus [10]): 40%; bioavailability [11]: 20%; Tmax [12]: 1.5 h
7 | O=C(Cc1nnc(-c2ccc(Cl)cc2)o1)N1CCC(n2c(=O)[nH]c3ncccc32)CC1 | 1000 nM | – | – | – | –
8 | O=C(Cc1nnc(-c2cc(Cl)cc(-c3ccccc3)c2)o1)N1CCC(n2c(=O)[nH]c3ncccc32)CC1 | 2.51 nM | – | – | – | –
9 | O=C(Cc1nnc(-c2cc(Cl)cc(N3CCOCC3)c2)o1)N1CCC(n2c(=O)[nH]c3ncccc32)CC1 | 6.31 nM | 12 ×10⁻⁶ cm/s | 40 µg/mL (≈ 76.3 µM) | 126 nM | clearance [3]: 70 mL/min/kg
10 | COc1cc(OC)cc(-c2nnc(CC(=O)N3CCC(n4c(=O)[nH]c5ncccc54)CC3)o2)c1 | 50.1 nM | – | – | – | –
11 | O=C(Cc1nnc(-c2cc(F)cc(Cl)c2)o1)N1CCC(n2c(=O)[nH]c3ncccc32)CC1 | 25.1 nM | – | – | – | –
12 | O=C(Cc1nnc(-c2cc(Cl)cc(Br)c2)o1)N1CCC(n2c(=O)[nH]c3ncccc32)CC1 | 12.6 nM | – | – | – | –
13 | O=C(Cc1nnc(-c2cc(C(F)(F)F)cc(C(F)(F)F)c2)o1)N1CCC(n2c(=O)[nH]c3ncccc32)CC1 | 25.1 nM | – | – | – | –
14 | CN1CCN(c2cc(Cl)cc(-c3nnc(CC(=O)N4CCC(n5c(=O)[nH]c6ncccc65)CC4)o3)c2)CC1 | 5.01 nM | < 0.3 ×10⁻⁶ cm/s | 210 µg/mL (≈ 391 µM) | 25.1 nM | clearance [3]: 72 mL/min/kg
15 | O=C(Cc1nnc(-c2ccccc2Cl)o1)N1CCC(n2c(=O)[nH]c3ncccc32)CC1 | 501 nM | – | – | – | –
16 | CN1CCC(c2cc(Cl)cc(-c3nnc(CC(=O)N4CCC(n5c(=O)[nH]c6ncccc65)CC4)o3)c2)CC1 | 3.98 nM | 2.2 ×10⁻⁶ cm/s | 531 µg/mL (≈ 991 µM) | 20 nM | –
17 | Cc1ncc(-c2cc(Cl)cc(-c3nnc(CC(=O)N4CCC(n5c(=O)[nH]c6ncccc65)CC4)o3)c2)n1C | 1.58 nM | < 0.3 ×10⁻⁶ cm/s | 390 µg/mL (≈ 732 µM) | 100 nM | clearance [3]: 52 mL/min/kg
18 | COc1ccc(-c2ccccc2)cc1CC(=O)N1CCC(n2c(=O)[nH]c3ncccc32)CC1 | 2510 nM | – | – | – | –
19 | O=C(Cc1nnc(-c2cc(Cl)cc(Cl)c2)o1)N1CCC(n2c(=O)[nH]c3ncccc32)CC1 | 15.8 nM | – | – | – | –
20 | Cc1cc(C)cc(-c2nnc(CC(=O)N3CCC(n4c(=O)[nH]c5ncccc54)CC3)o2)c1 | 25.1 nM | – | – | – | –
21 | CN(C)CCOc1cc(Cl)cc(-c2nnc(CC(=O)N3CCC(N4CCc5ccccc5NC4=O)CC3)o2)c1 | 12.6 nM | 18.5 ×10⁻⁶ cm/s | 120 µg/mL (≈ 217 µM) | 15.8 nM | half-life [6]: 1.9 h; AUC (Rattus norvegicus [13]): 2.5 kg·min/L; bioavailability [14]: 14%; clearance [8]: 50 mL/min/kg; Cmax [15]: 250 nM; Tmax [16]: 3 h; clearance [3]: 50 mL/min/kg
22 | O=C(Cc1nnc(-c2ccc(Cl)c(Cl)c2)o1)N1CCC(n2c(=O)[nH]c3ncccc32)CC1 | 251 nM | – | – | – | –
23 | O=C(Cc1nnc(-c2cccc(Cl)c2Cl)o1)N1CCC(n2c(=O)[nH]c3ncccc32)CC1 | 158 nM | – | – | – | –
24 | O=C(Cc1nnc(-c2ccccc2)o1)N1CCC(n2c(=O)[nH]c3ncccc32)CC1 | 200 nM | – | – | – | –
25 | COc1cc(Cl)cc(-c2nnc(CC(=O)N3CCC(n4c(=O)[nH]c5ncccc54)CC3)o2)c1 | 7.94 nM | – | – | – | –
26 | O=C(Cc1nnc(-c2cc(F)cc(F)c2)o1)N1CCC(n2c(=O)[nH]c3ncccc32)CC1 | 126 nM | – | – | – | –
27 | CN(C)CCOc1cc(Cl)cc(-c2nnc(CC(=O)N3CCC(n4c(=O)[nH]c5ncccc54)CC3)o2)c1 | 5.01 nM | 1.2 ×10⁻⁶ cm/s | 330 µg/mL (≈ 627 µM) | 50.1 nM | –
28 | Cc1cc(-c2nnc(CC(=O)N3CCC(n4c(=O)[nH]c5ncccc54)CC3)o2)cc(N2CCOCC2)c1 | 6.31 nM | – | – | – | –
29 | Cc1ccc(-c2cc(Cl)cc(-c3nnc(CC(=O)N4CCC(n5c(=O)[nH]c6ncccc65)CC4)o3)c2)cn1 | 2.51 nM | 22 ×10⁻⁶ cm/s | < 1 µg/mL | 126 nM | –
30 | CCN1CCC(c2cc(Cl)cc(-c3nnc(CC(=O)N4CCC(n5c(=O)[nH]c6ncccc65)CC4)o3)c2)CC1 | 3.16 nM | 0.5 ×10⁻⁶ cm/s | 565 µg/mL (≈ 1030 µM) | 15.8 nM | –
